Measurements from ChEMBL document CHEMBL1933063, “Investigation of chalcones and benzochalcones as inhibitors of breast cancer resistance protein” (Bioorg Med Chem, 2012).
pIC50: −log10 of the molar value. Active and inactive are the calls of the source. The rule behind the calls is not given here.

Assays:
MCF7/MX [1] = test: Potentiation of mitoxantrone anticancer activity against human MCF7/MX cells at 1 uM after 72 hrs by MTT assay; type: functional, cell-based
Procedure, shortened: (§1)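 Cells seeded (1250/well MDCK, 10,000/well MCF-7) and left 6 h at 37 °C, 5% CO2. Mitoxantrone or SN-38 dose range added with or without three concentrations of modulator, then 72 h incubation. MTT added for 1 h, cells lysed in DMSO, absorbance read at 544 nm minus 710 nm. EC50 derived; parental cells as controls; three independent experiments.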

[2] = molecular target: ATP-dependent translocase ABCB1 (Homo sapiens, UniProt P08183); test: Inhibition of MDR1 in human A2780adr cells assessed as calcein AM accumulation at 10 uM by fluorimetry; type: cell-based; conditions: a2780 adr
Procedure, shortened: (§2)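 Calcein AM accumulation in A2780adr (P-gp) or 2008 MRP1 cells. Cells washed in Krebs-HEPES buffer, about 30,000 per well, preincubated 30 min with compound at 10 µM final. Calcein AM then added. Fluorescence (ex 485, em 520 nm) read every 60 s up to 90 min at 37 °C. Expressed as percent of vehicle control; n = 3.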

[3] = molecular target: T1, Broad substrate specificity ATP-binding cassette transporter ABCG2 (Homo sapiens, UniProt Q9UNQ0); test: Inhibition of human BCRP expressed in MDCK2 cells assessed as Hoechst 33342 accumulation preincubated for 30 mins by fluorimetry; type: cell-based, MDCK-II; conditions: read-out: IC50
T1 sequence (Q9UNQ0 whole entry): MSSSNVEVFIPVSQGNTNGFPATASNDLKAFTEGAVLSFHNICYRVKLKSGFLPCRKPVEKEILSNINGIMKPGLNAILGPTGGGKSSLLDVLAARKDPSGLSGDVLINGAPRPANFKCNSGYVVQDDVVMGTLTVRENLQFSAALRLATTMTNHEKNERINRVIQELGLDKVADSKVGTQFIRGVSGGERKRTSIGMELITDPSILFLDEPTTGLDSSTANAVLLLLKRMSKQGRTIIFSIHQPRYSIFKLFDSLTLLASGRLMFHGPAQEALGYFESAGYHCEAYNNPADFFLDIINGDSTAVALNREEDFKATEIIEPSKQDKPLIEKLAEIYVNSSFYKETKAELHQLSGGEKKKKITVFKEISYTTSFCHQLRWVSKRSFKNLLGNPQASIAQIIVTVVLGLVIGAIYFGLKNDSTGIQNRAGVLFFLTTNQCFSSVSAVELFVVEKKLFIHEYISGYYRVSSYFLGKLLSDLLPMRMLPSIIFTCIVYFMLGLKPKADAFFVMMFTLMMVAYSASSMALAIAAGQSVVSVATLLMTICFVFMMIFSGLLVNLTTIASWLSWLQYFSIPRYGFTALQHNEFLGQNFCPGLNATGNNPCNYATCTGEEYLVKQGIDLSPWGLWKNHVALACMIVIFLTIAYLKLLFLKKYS
Procedure, shortened: (§3)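 Cells washed three times in Krebs-HEPES buffer, about 20,000 per well, preincubated with test compound at varied concentrations for 30 min at 37 °C, 5% CO2. Hoechst 33342 then added (final 1 µM). Fluorescence (ex 355, em 460 nm) read every 60 s up to 120 min at 37 °C. KHB background subtracted, 100–109 min mean plotted, four-parameter logistic fit; ≥3 independent experiments.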

MCF7/MX [4] = test: Potentiation of mitoxantrone anticancer activity against human MCF7/MX cells at 3 uM after 72 hrs by MTT assay; type: functional, cell-based; procedure, shortened: as §1
MCF7/MX [5] = test: Potentiation of mitoxantrone anticancer activity against human MCF7/MX cells at 5 uM after 72 hrs by MTT assay; type: functional, cell-based; procedure, shortened: as §1
[6] = molecular target: Multidrug resistance-associated protein 1 (Homo sapiens, UniProt P33527); test: Inhibition of MRP1 overexpressed in human 2008 MRP1 cells assessed as calcein AM accumulation at 10 uM by fluorimetry; type: cell-based; conditions: human, 2008, 10 µM; procedure, shortened: as §2
[7] = molecular target: T1, Broad substrate specificity ATP-binding cassette transporter ABCG2; test: Inhibition of BCRP in human MCF7/MX cells assessed as Hoechst 33342 accumulation preincubated for 30 mins by Fluorometry; type: cell-based; conditions: read-out: IC50; procedure, shortened: as §3

Chain of Multidrug resistance-associated protein 1 (P33527 whole entry): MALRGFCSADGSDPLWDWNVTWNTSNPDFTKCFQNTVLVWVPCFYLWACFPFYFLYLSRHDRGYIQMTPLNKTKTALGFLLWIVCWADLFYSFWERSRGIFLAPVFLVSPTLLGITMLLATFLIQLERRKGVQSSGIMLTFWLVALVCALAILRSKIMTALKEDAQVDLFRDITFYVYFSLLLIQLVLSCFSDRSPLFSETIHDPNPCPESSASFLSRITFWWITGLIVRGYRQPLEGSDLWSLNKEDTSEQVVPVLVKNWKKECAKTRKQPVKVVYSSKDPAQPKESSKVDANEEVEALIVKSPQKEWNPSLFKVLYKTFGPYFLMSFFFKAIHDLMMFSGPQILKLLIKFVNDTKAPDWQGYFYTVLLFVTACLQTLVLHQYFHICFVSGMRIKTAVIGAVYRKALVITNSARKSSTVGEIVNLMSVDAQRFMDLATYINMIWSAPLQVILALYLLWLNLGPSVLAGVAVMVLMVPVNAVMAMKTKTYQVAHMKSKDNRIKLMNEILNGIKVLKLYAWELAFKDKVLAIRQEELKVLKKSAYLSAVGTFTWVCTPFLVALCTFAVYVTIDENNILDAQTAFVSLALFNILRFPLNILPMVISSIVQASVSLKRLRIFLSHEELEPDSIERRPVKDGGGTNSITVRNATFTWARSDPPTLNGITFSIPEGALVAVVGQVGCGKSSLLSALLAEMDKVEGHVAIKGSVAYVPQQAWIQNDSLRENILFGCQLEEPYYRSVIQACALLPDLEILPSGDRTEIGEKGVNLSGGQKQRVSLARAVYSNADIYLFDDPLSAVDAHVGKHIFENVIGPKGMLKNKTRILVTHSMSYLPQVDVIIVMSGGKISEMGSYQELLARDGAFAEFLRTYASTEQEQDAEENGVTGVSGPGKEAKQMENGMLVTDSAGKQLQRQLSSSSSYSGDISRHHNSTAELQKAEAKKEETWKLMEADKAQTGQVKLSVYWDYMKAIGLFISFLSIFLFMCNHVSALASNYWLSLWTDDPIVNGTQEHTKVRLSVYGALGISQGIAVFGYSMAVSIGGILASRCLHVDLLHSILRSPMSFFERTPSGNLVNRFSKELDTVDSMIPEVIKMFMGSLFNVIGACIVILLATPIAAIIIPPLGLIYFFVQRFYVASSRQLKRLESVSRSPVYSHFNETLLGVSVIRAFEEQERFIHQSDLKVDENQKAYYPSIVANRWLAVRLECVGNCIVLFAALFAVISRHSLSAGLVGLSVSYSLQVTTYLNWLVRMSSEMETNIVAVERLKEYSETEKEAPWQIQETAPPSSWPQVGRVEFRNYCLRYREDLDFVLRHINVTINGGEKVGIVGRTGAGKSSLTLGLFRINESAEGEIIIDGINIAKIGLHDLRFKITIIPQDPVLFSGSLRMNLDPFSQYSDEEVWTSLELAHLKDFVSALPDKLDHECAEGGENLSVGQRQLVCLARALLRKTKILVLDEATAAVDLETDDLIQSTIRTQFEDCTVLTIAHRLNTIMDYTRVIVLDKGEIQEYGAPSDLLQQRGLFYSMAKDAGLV
Chain of ATP-dependent translocase ABCB1 (P08183 whole entry): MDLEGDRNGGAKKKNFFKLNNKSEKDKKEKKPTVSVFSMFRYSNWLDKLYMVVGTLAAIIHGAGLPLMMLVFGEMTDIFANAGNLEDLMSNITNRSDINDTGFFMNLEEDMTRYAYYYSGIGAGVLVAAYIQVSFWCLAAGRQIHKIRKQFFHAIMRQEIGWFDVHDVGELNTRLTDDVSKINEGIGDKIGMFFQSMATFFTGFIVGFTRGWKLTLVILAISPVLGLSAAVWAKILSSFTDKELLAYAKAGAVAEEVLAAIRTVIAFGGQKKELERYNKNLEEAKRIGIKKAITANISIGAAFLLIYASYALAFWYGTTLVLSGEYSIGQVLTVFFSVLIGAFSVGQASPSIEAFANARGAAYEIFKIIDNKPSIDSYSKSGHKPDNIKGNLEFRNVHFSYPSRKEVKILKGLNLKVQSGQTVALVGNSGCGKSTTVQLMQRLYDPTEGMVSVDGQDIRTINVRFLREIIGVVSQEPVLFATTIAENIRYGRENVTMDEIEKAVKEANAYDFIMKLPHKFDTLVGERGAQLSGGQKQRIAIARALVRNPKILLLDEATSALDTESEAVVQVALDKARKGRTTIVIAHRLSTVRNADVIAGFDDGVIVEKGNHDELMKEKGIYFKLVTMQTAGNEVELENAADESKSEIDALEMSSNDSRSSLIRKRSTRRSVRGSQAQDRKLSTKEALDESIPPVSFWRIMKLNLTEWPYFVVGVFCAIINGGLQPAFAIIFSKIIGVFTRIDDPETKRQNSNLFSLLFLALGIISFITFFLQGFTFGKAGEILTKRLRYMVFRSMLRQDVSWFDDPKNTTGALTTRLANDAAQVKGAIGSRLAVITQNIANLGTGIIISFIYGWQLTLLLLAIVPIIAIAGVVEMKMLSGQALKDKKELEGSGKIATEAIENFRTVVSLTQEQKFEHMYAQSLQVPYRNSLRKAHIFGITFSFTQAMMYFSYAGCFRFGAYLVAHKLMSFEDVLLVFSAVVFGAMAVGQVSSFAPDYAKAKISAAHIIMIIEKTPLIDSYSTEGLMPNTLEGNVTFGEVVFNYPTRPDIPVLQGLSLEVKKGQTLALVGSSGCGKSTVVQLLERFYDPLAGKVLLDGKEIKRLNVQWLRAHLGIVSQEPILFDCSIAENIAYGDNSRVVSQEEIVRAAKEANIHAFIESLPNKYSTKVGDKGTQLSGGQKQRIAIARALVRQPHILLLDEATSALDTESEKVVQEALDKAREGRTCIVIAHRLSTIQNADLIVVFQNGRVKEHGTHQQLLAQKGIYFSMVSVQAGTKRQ

- inhibition (INH) [2]: Active
- pIC50 [3]: 6.28
- inhibition (INH) [6]: Not Active
- pIC50 [7]: 6.12
SMILES: COc1cc(O)c(C(=O)/C=C/c2ccc(OC)c(OC)c2)c(OC)c1
- Activity (MCF7/MX [1]): Active
- Activity (MCF7/MX [4]): Active
- Activity (MCF7/MX [5]): Active
